Bioassay records: PubChem, The Scripps Research Institute Molecular Screening Center
Sampled rows, rich in hits. Any-hit rate of the full collection: about 1.9%.
TDP2 absorb – blocks human TDP2 phosphodiesterase activity; recombinant TDP2, T5PNP hydrolysis, p-nitrophenol absorbance 415 nm; inhibition, % at 12.8 µM; O95551; hit rate 0.34% among 370,000;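 active = inhibition above the mean of all tested compounds plus 3 SD, set per campaign, cut at about 25% in these data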;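 note: 0% = DMSO with enzyme and 100% = buffer with substrate but no TDP2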
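Read-out basis: percent inhibition. System: recombinant human TDP2. Buffer or medium: Mg2+-containing Tris-HCl buffer, pH 7.5. Repeats: single replicate. Timing: reaction 2 h, 37 °C. Benchmarks: high control without enzyme, low control DMSO plus TDP2. Probe or stimulus: 5 mM T5PNP. Doses: 12.8 µM only. Measured by: epi absorbance of p-nitrophenol freed from T5PNP by hydrolysis.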
LEDGF integ inh – blocks HIV-1 LEDGF/p75-dependent DNA integration; TR-FRET IN-LEDGF/p75 DNA integration, Eu/Cy5; inhibition, % at 3.7 µM; hit rate 0.64% among 370,000;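 active = inhibition above the screen-wide mean plus 3 SD, cut at about 13% in these data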;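 note: signal is the Cy5 over europium emission ratio at 671 and 618 nm; 0% = plate median of compound wells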
MBD2 DNA inh – inhibitors of human MBD2 binding to methylated oligonucleotide. Q9UBB5. TR-FRET. inhibition, % at 4.4 µM. hit rate 0.31% among 370,000; in the data active = inhibition above about 13%
Rin1-Abl PPI inh – inhibitors of human Rin1-Abl protein interaction; TR-FRET Rin1/Abl binding, biochemical; inhibition, % at 7.35 µM; hit rate 0.4% among 360,000; AID 588664; in the data active = inhibition above about 5%, passing the limit was not always enough
UHRF1 MBD2 ctr – UHRF1 methyl-DNA binding inhibition | AID 687016 | Q96T88 | UHRF1 binding to methylated oligo, TR-FRET | hit rate 0.75% among 370,000 | inhibition, % at 4.4 µM;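 note: UHRF1 SRA domain binding a hemimethylated CpG hairpin DNA probe; 0% = median of test compound wells and 100% = reference inhibitor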
Target sequence (Q96T88 whole entry, looked up, the tested form may be a part): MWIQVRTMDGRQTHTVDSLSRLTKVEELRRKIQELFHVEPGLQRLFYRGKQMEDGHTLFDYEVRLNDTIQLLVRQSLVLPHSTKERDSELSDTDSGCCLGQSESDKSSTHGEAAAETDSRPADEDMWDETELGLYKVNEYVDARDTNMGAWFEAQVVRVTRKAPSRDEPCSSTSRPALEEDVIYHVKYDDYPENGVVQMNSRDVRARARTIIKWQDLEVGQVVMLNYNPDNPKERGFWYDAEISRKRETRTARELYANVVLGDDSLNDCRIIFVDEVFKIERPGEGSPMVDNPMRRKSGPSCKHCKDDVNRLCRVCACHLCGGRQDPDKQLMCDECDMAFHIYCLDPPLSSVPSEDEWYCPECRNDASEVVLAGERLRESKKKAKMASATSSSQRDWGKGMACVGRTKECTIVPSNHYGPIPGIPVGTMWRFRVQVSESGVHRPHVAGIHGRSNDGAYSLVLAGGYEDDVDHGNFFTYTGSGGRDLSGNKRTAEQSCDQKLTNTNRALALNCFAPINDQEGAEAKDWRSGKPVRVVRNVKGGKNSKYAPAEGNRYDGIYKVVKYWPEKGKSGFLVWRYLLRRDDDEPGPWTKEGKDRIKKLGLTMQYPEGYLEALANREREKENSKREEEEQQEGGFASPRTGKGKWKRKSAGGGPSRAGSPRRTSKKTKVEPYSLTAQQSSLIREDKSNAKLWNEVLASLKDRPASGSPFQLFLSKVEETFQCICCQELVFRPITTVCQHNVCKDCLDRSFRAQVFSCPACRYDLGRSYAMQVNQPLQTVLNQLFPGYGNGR
UHRF1 ctr MBD2 – counter-screen for MBD2 inhibitors: human UHRF1 methylated DNA binding inhibitors; shares compounds with MBD2 DNA inh; UHRF1 binding to methylated oligonucleotide, TR-FRET; inhibition, % at 4.4 µM; hit rate 25% among 1,000; AID 720530;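 note: UHRF1 SRA domain binding a labeled hemimethylated CpG hairpin DNA; 0% = vehicle only and 100% = reference inhibitor with vehicle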
MBD2 DBD conf – MBD2-DBD methyl-DNA binding inhibition, TR-FRET confirmation; shares compounds with MBD2 DNA inh; TR-FRET MBD2-DBD binding to methylated oligonucleotide; inhibition, % at 4.4 µM; hit rate 26% among 1,000; in the data active = inhibition above about 14%
Starred values were filed as active, the others as inactive; . = no result given. Cut-off read from the data, not from the text of the source, unless noted: active = inhibition above about 21%; inactive = the rest.

SMILES	TDP2 absorb	LEDGF integ inh	MBD2 DNA inh	Rin1-Abl PPI inh	UHRF1 MBD2 ctr	UHRF1 ctr MBD2	MBD2 DBD conf
Cc1cnn(-c2cc(Oc3ccccc3)ncn2)c1	-0.4	0.0	15.8*	-1.5	1.0	1.1	4.0
CCOc1ccc(CCNC(=O)C2CC(=O)N(CCc3ccccc3)C2)cc1OCC (configuration not stated)	9.5	2.5	-1.6	-0.1	-0.3	.	.
C=CCn1c(SCC(N)=O)nc2scc(-c3ccc(C)o3)c2c1=O	-13.5	-4.6	14.3*	4.5	9.9	2.0	0.3
CN1CCCN(C(=O)C2CCCN(C(=O)c3ccc4c(c3)NC(=O)CS4)C2)CC1 (configuration not stated)	-5.7	6.3	25.3*	.	-0.1	9.4	3.2
Fc1ccccc1OCCSc1nnnn1-c1ccccc1	21.1	1.8	1.4	-1.5	-1.2	.	.
Cc1cccc(CN2CCN(C3CN(Cc4cn(Cc5cccc(C(F)(F)F)c5)nn4)S(=O)(=O)C3)CC2)c1 (configuration not stated)	7.9	3.0	14.0*	.	17.7	7.3	11.2
CCCCCCSc1ccc([C@H]2N[C@@](Cc3ccccc3)(C(=O)OC)[C@H]3C(=O)N(C)C(=O)[C@@H]23)cc1	21.5	7.9	14.0*	1.9	20.3	7.2	2.5
O=C(c1[nH]c(C(F)(F)F)nc1-c1ccccc1)N1CCC(Cc2ccccc2)CC1	-17.1	4.9	1.3	2.0	1.2	.	.
CCOC(=O)c1c(NC(=O)CSc2cccc[n+]2[O-])sc(C(=O)Nc2ccccc2)c1C	-9.0	-2.6	-4.3	-1.2	3.2	.	.
CN(C(=O)C=Cc1ccccc1)c1ccccc1	3.0	-0.6	24.3*	-0.5	1.7	4.8	0.9
N#CCSc1ncnc2sc3c(c12)CCC3	9.8	5.4	14.2*	-2.2	23.6*	7.3	3.9
Cc1c(C(=O)Nc2cccc(F)c2)cnn1-c1ccccc1	-14.8	-0.8	13.2*	1.6	-0.1	7.0	4.0
c1ccc(Oc2ncnc3ccccc23)cc1	-3.9	-5.7	20.6*	-2.8	-0.2	2.1	1.9
Cc1ccc(S(=O)(=O)N(C)C)cc1NC(=O)CCc1ccccc1	7.5	-1.4	20.5*	0.7	1.6	7.7	3.4
COC(=O)[C@]12CCCCC=C1N(Cc1ccc3c(c1)OCO3)C(=O)[C@H](CC(=O)NCc1cccc3ccccc13)C2	1.9	-4.5	5.3	.	1.5	.	.
Cc1ccc(S(=O)(=O)NNC(=O)c2ccncc2)cc1	2.3	-3.5	22.7*	-2.9	5.0	9.5	6.0
O=C(/C=C/c1cccc(Br)c1)N1CCN(c2ccccn2)CC1	0.4	-2.7	14.0*	0.2	35.4*	4.3	3.0
COc1ccc(Nc2ncc(C(=O)O)c3ccccc23)cc1	-3.1	-7.3	2.6	-1.0	7.5	.	.
O=C(C[C@H]1C/C=C/CC[C@@H](Cc2ccc(F)cc2)C(=O)OC[C@H](c2ccccc2)NC1=O)NCCO	-3.5	0.7	-4.6	2.6	-4.5	.	.
O=C(Nc1ccccc1Cl)c1ccn[nH]1	2.8	-3.4	-0.5	-4.4	-2.4	.	.
CCc1ccc(/C=C2\SC(=S)N(CCCC(=O)Nc3cc(C)on3)C2=O)cc1	1.9	-1.1	14.7*	-2.0	-1.4	2.7	1.8
CC12CCC(C(N)=O)(c3nc4ccccc4nc31)C2(C)C (configuration not stated)	15.8	1.4	13.4*	2.5	19.1	8.1	3.0
CCCCN1CCN(C2=NC(=O)N(c3ccc(Br)cc3)C(=O)C2)CC1	-3.9	-2.0	-4.0	.	1.1	.	.
Cc1cc(C)c2nc3nc(C)c(C)cc3c(N)c2c1	2.9	-0.8	21.5*	-8.3	25.5*	41.4*	37.6*
CC1CCCN(CCCNC(=O)c2ccc3c(c2)N(Cc2ccc(F)cc2)C(=O)c2ccccc2S3=O)C1 (configuration not stated)	4.0	0.1	17.4*	1.0	-0.8	7.3	3.1
SMILES	TDP2 absorb	LEDGF integ inh	MBD2 DNA inh	Rin1-Abl PPI inh	UHRF1 MBD2 ctr	UHRF1 ctr MBD2	MBD2 DBD conf
CCS(=O)(=O)Nc1ccc2c(c1)C(=O)N(C)[C@@H]1CC[C@H](CC(=O)N[C@@H]3CCN(Cc4ccccc4)C3)O[C@H]1CO2	3.2	-0.6	7.4	.	4.7	.	.
O=C(CNC1CCCC1)Nc1ccc(N2CCCCCC2)cc1	-7.3	-2.8	0.1	-1.4	1.7	.	.
Cc1ccc(CN(C)C(=O)c2cccc(S(=O)(=O)N3CCc4ccccc43)c2)cc1	2.3	-3.0	14.7*	3.4	0.2	6.0	1.3
COc1ccccc1C1CC(=O)NC(C)=C1C(=O)OCC(C)C (configuration not stated)	-12.3	-3.1	1.2	-1.2	-2.1	.	.
COc1ccc(CN(CCN2CCOCC2)C(=O)c2ccc(F)cc2Cl)cc1OC	0.1	1.7	5.3	.	2.8	.	.
O=C(Nc1cnc2ccccc2c1)N1CCOCC1	-10.5	0.1	15.9*	-0.1	19.8	12.5	6.8
CC(=O)C1=C(O)C(=O)N(c2ccc(O)cc2)C1c1ccccc1 (configuration not stated)	8.0	-7.6	22.4*	-2.0	-2.0	6.2	0.9
Cc1ccnc(SCc2cc(=O)c(OC(=O)c3ccc(C)c([N+](=O)[O-])c3)co2)n1	-0.3	2.3	4.8	.	1.7	.	.
NS(=O)(=O)c1cc(C(=O)OCC(=O)N2CCc3ccccc3C2)ccc1Cl	-0.5	-7.1	3.8	3.4	4.6	.	.
COc1ccc(C(=O)/C=C(\Nc2ccc(F)cc2)c2ccc(OC)cc2OC)c(OC)c1	-4.5	0.6	2.7	.	-0.7	.	.
O=C(COc1ccc(S(=O)(=O)N2CCOCC2)cc1)Nc1ccc(Br)cc1	0.0	-4.4	12.2	-1.0	11.6	.	.
CCOc1ccc(N=Nc2c(C)noc2C)cc1	0.2	3.1	18.2*	-3.9	26.2*	11.8	2.4
CC(=O)Nc1ccccc1O	1.8	0.1	-4.0	2.5	-2.3	.	.
COc1c(CC=C(C)C)cc(C2CC(=O)c3c(O)cc(O)cc3O2)cc1CC=C(C)C (configuration not stated)	0.6	-2.2	2.9	-2.4	0.1	.	.
Cc1ccc(C(=O)c2ccccc2C(=O)O)s1	3.9	-2.9	15.8*	2.3	25.9*	41.2*	13.7*
Cn1c(-c2ccc3c(c2)OCO3)cnc1NCc1ccccc1	-0.5	-0.8	2.0	-3.7	-0.8	.	.
